# Experimental data pooled from the literature.
# Protocols differ between the studies behind these lines.
# TMEM97: Sigma intracellular receptor 2 (TMEM97, Homo sapiens, UniProt Q5BJF2)
# PTGS2: Prostaglandin G/H synthase 2 (PTGS2, Homo sapiens, UniProt P35354)
# CHRM3: Muscarinic acetylcholine receptor M3 (CHRM3, Homo sapiens, UniProt P20309)
SMILES,target,effect on,action,method,setting,measurement,value
CN1CC[C@@]23CCCC[C@@H]2[C@@H]1Cc1ccc(O)cc13,TMEM97,ligand displacement,,radioligand,,Ki,2.94 µM
CN1C(=O)C(=Cc2cn(-c3nc(N4CCCC4)nc(N4CCOCC4)n3)c3ccccc23)C(=O)N(C)C1=O,PTGS2,enzyme activity,inhibitor,,,IC50,6 µM
CCCCCCCCCCCCNCCCc1ccc([N+](=O)[O-])cc1,CHRM3,ligand displacement,,radioligand,,Ki,3.3 µM
O=c1[nH]c2ccccc2n1CCCN1CCC(n2c(=O)[nH]c3cc(Cl)ccc32)CC1,"Alpha-1D adrenergic receptor (ADRA1D, Homo sapiens, UniProt P25100)",cell-free assay,,,,Ki,0.71 µM
Clc1cccc(N2CCNCC2)c1Cl,CHRM3,ligand displacement,,radioligand,cell membranes,Ki,25.1 µM
CN1C(=O)C(=Cc2cn(-c3nc(Cl)nc(N4CCOCC4)n3)c3ccccc23)C(=O)N(C)C1=O,PTGS2,enzyme activity,inhibitor,,,IC50,0.1 µM
CN[C@@H](C)[C@@H](O)c1ccccc1,TMEM97,ligand displacement,,radioligand,,Ki,> 10 µM
C[C@@H]1NC(=O)[C@H](CC(N)=O)NC(=O)[C@H](Cc2ccccc2)NC(=O)[C@@H]2Cc3ccccc3CN2C(=O)[C@H](CCCNC(=N)N)NC(=O)[C@@H]2CCCN2C(=O)[C@H]2CCCN2C(=O)[C@H](Cc2ccccc2)NC1=O,"Melanocyte-stimulating hormone receptor (Mc1r, Mus musculus, UniProt Q01727)",reporter gene,agonist,,,EC50,> 100 µM
